The results in this text go back to ChEMBL document CHEMBL1148154, “New secondary metabolites from the marine endophytic fungus Apiospora montagnei” (J Nat Prod, 2004).

One data set deals with Escherichia coli. The data set is described as follows: Antibacterial activity against Escherichia coli at 50 ug/disk by agar diffusion assay. Type of data set: functional, organism-based.
Another data set deals with Microbotryum violaceum. Nature of the data set: Antifungal activity against Microbotryum violaceum at 50 ug/disk by agar diffusion assay. Format: functional, organism-based. (A growth-free zone around the sample is the usual read-out of agar diffusion tests.)
The test system of the next data set is HM02. The data set is described as follows: Cytotoxicity against human HM02 cells at 10 ug/ml. Format: functional, cell-based. The essentials: (§1)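 Human tumour lines were HM02 (gastric adenocarcinoma), HepG2 (hepatocellular carcinoma) and MCF7 (breast adenocarcinoma), run following NCI standards. Read-outs were total growth inhibition (TGI) and LC50, defined as a 50% reduction of the initial cell number, in µg/mL. Single-level testing was done at 10 µg/mL.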

Data set [1] has as its system MCF7. Nature of the data set: Cytotoxicity against human MCF7 cells at 10 ug/ml. Type of data set: functional, cell-based. The essentials:
as §1

In data set [2] the test system is HepG2. The data set is described as follows: Cytotoxicity against human HepG2 cells at 10 ug/ml. Type of data set: functional, cell-based. The essentials:
as §1

The subject of data set [3] is Aspergillus pseudoglaucus. The data set is described as follows: Antifungal activity against Eurotium repens at 50 ug/disk by agar diffusion assay. Format: functional, organism-based.
A further data set concerns Priestia megaterium. The data set is described as follows: Antibacterial activity against Bacillus megaterium at 50 ug/disk by agar diffusion assay. Type of data set: functional, organism-based.
Another data set relates to [Chlorella] fusca. The data set is described as follows: Antialgal activity against 'Chlorella' fusca at 50 ug/disk by agar diffusion assay. Format: functional, organism-based. The settings on record: Scenedesmus fuscus.
Another data set concerns Mycotypha microspora. Nature of the data set: Antifungal activity against Mycotypha microspora at 50 ug/disk by agar diffusion assay. Format: functional, organism-based.
Data set [4] is described as follows: Cytotoxicity against human HM02 cells. Format: functional. The essentials:
as §1

The subject of data set [5] is HepG2. The data set is described as follows: Cytotoxicity against human HepG2 cells. Type of data set: functional. The essentials: as §1
A further data set has as its system Artemia. The data set is described as follows: Toxicity in brine shrimp. Format: organism-based. The settings on record: in vivo.
Another data set deals with P388. Nature of the data set: Cytotoxicity against mouse P388 cells. Format: functional. As to conditions: read-out: ED50 (the source's name).
Data set [6] relates to MCF7. Nature of the data set: Cytotoxicity against human MCF7 cells. Type of data set: functional. The essentials: as §1
[7] abbreviates: read-out: LC50 (the source's name).

The GI50 is the concentration giving 50% growth inhibition. A higher GI50 goes with less potent growth inhibition. In general, TGI refers to the concentration at which net growth stops.

≈ marks a conversion by molar mass, not a printed value. Calls of active or inactive are those of the source.

As for `C=C[C@@]1(C)C=C2C(=O)C(O)=C3[C@](C)(C(=O)O)CC[C@@H]4C[C@]34[C@]2(O)C(=O)C1`, the result (in the data set with Escherichia coli; in the data set on Microbotryum violaceum; with HM02; in the data set on MCF7 [1]; with HepG2 [2]; in data set [3]) was inactive. The result (in the data set with Priestia megaterium; in [Chlorella] fusca; in the data set on Mycotypha microspora) was inactive.
Regarding `C=C(C(=O)O)C(CCCCC(C)O)C(=O)OC` (centres undefined), the outcome (in the data set with Escherichia coli; in the data set on Microbotryum violaceum; in data set [3]; in the data set with Priestia megaterium; in data set [Chlorella] fusca; with Mycotypha microspora) was inactive.
With `O=C1C(CO)=C[C@H](O)[C@H]2O[C@@H]12`, the figures for the GI50 (in data set [4]; in the data set on HepG2 [5]; with MCF7 [6]) were 0.7 µg/mL (≈ 4.48 µM), 0.75 µg/mL (≈ 4.8 µM) and 0.8 µg/mL (≈ 5.12 µM), respectively. Moreover, the values for the TGI (in data set [4]; in the data set on HepG2 [5]; with MCF7 [6]) were 1 µg/mL (≈ 6.4 µM), 4.6 µg/mL (≈ 29.5 µM) and 1.5 µg/mL (≈ 9.61 µM), respectively. The figures for the CC50 (in data set [4] (setting [7]); in the data set on HepG2 [5] (setting [7]); in the data set with MCF7 [6] (setting [7])) were more than 10 µg/mL, more than 10 µg/mL and 3.6 µg/mL (≈ 23.1 µM), respectively. For the same molecule, the outcome (in the data set on Escherichia coli; in the data set with Microbotryum violaceum; in [3]; in the data set with Priestia megaterium; in data set [Chlorella] fusca; in the data set on Mycotypha microspora) was inactive. The Activity entry with Artemia is on record as “Toxic”. The EC50 in the data set with P388 came out at 0.2 µg/mL (≈ 1.28 µM).
For `C=C(C(=O)O)C(CCCCCC)C(=O)O` (centres undefined), the outcome (with Escherichia coli; in the data set with Microbotryum violaceum; in [3]; with Priestia megaterium; in data set [Chlorella] fusca; with Mycotypha microspora) was inactive.
Turning to `C[C@@H]1C=C[C@@H]2C[C@H](CO)CC[C@H]2[C@@H]1C(=O)O`, the result (in the data set with Escherichia coli; with Microbotryum violaceum; in data set [3]; in the data set with Priestia megaterium; in data set [Chlorella] fusca; in the data set on Mycotypha microspora) was inactive.
